Legend:
Raji = test: In vitro cytotoxicity against Raji cell line; assay type: functional, cell-based; settings: Homo sapiens
[1] = Ratio of cytotoxicity against Raji cells to that of GM892 A cells.; assay type: functional
GM892A cell line [2] = test: (§1) In vitro cytotoxicity against human lymphoblastoid cell (GM892 A); assay type: functional, cell-based
TLX-5 = test: In vitro cytotoxicity against mouse TLX5 lymphoma cells; assay type: functional, cell-based
Method in brief: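 Mouse TLX5 lymphoma cells in exponential growth at 2×10^4 cells/mL in RPMI 1640 with 15% FCS, given drug in DMSO, triplicate wells per concentration, 72 h at 37 °C under 5% CO2. Electronic cell counting; percent of DMSO-control growth plotted and IC50 (μM) calculated.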

GM892A cell line [3] = test: as §1; assay type: functional, cell-based; remark: listed apart in the source
Method in brief: (§2)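 Mer⁻ GM892A cells in RPMI 1640 with 10% FCS and 1% L-glutamine, seeded at 0.8×10^5 cells/mL and exposed to a range of concentrations in DMSO (≤0.5%) for 72 h. At least three populations per concentration; duplicate cell counts after subtracting the seed number. Growth compared with solvent controls and IC50 (μM) derived.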

[4] = Mean rate constant for the hydrolysis of compound in buffers at pH 7.4, at 37 degrees Celsius in incubation mixture - d(A)-d(T) (1:1); assay type: ADME; settings: buffer
Method in brief: (§3)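 Compound incubated at 37 °C in 0.1 M phosphate or 0.1 M sodium cacodylate buffer (pH 7.4 or 6.5) with homopolymer oligonucleotide or GMP/CMP, as equimolar nucleotide bases or 10-fold molar excess of bases. Parent peak followed by HPLC for about three half-lives. Pseudo-first-order k from log(peak area) versus time, at least 10 points per run, averaged over replicate runs.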

[5] = Half life for the hydrolysis of compound in buffers at pH 7.4 at 37 degrees Celsius in incubation mixture - d(A)-d(T) (10:!); assay type: ADME; settings: buffer with d(A)-d(T) (10:1)
Method in brief: (§4)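 Compound incubated at 37 °C in 0.1 M phosphate or 0.1 M sodium cacodylate buffer (pH 7.4 or 6.5) with homopolymer oligonucleotide or GMP/CMP, as equimolar nucleotide bases or 10-fold molar excess of bases. Loss of parent was followed by HPLC (0.5% acetic acid in water/methanol 70:30) over about three half-lives. Pseudo-first-order k from log peak area versus time; t1/2 = 0.693/mean k.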

[6] = Half life for the hydrolysis of compound in buffers at pH 7.4, at 37 degrees Celsius in incubation mixture - d(A)-d(T) (10:1); settings: buffer with d(A)-d(T) (10:1)
[7] = Half life for the hydrolysis of compound in buffers at pH 7.4, at 37 degrees Centigrade in incubation mixture - d(G)-d(C) (10:1); assay type: ADME; method in brief: as §4
[8] = Half life for the hydrolysis of compound in buffers at pH 7.4, at 37 degrees Celsius in incubation mixture - d(G)-d(C) (1:1); assay type: ADME; settings: buffer with d(G)-d(C) (1:1); method in brief: as §4
[9] = Mean rate constant for the hydrolysis of compound in buffers at pH 7.4 at 37 degrees Centigrade in incubation mixture - d(A)-d(T) (10:!); assay type: ADME; settings: buffer; method in brief: as §3
[10] = Half life for the hydrolysis of compound in buffers at pH 6.5, at 37 degrees Celsius in incubation mixture - d(G)-d(C) (10:1); assay type: ADME; method in brief: as §4
[11] = Mean rate constant for the hydrolysis of compound in buffers at pH 7.4, at 37 degrees Celsius in incubation mixture - d(G)-d(C) (1:1); assay type: ADME; settings: buffer; method in brief: as §3
GM892A cell line [12] = test: In vitro cytotoxicity against human lymphoblastoid cell line (GM892 A); assay type: functional, cell-based; method in brief: as §2
[13] = Mean rate constant for the hydrolysis of compound in buffers at pH 7.4, at 37 degrees Celsius in incubation mixture - 5'-GMP/5'-CMP (1:1); assay type: ADME; settings: buffer; method in brief: as §3
[14] = Mean rate constant for the hydrolysis of compound in buffers at pH 7.4, at 37 degrees Celsius in incubation mixture - d(A)-d(T) (10:1); settings: buffer
[15] = Half life for the hydrolysis of compound in buffers at pH 7.4, at 37 degrees Centigrade in incubation mixture - 5'-GMP/5'-CMP (1:1); assay type: ADME; settings: buffer with 5'-GMP/5'-CMP (1:1); method in brief: as §4
[16] = Half life for the hydrolysis of compound in buffers at pH 7.4, at 37 degrees Celsius in incubation mixture - d(A)-d(T) (1:1); assay type: ADME; settings: buffer with d(A)-d(T) (1:1); method in brief: as §4
[17] = Half life for the hydrolysis of compound in buffers at pH 6.5, at 37 degrees Celsius in incubation mixture - d(A)-d(T) (10:1); assay type: ADME; method in brief: as §4
GM892A cell line [18] = test: In vitro cytotoxicity against human lymphoblast cell line (GM892 A).; assay type: functional, cell-based; method in brief: as §2

## CN(N=O)C(N)=O.Cl.Cl.Cl
Raji
  IC50: 259 µM
[1]
  Ratio: 7.4
GM892A cell line [2]
  IC50: 35 µM

## Nc1nc(O)cc(-c2ccc(NC(=O)c3ncn4c(=O)n(CCCl)nnc34)cc2)n1
TLX-5
  IC50: 25 µM

## NC(=O)c1cccc2c(=O)n(-c3ccccc3)nnc12
TLX-5
  IC50: > 500 µM

## Cn1nnc2c(C(N)=O)cnn2c1=O
Raji
  IC50: 270 µM
[1]
  Ratio: 51
GM892A cell line [2]
  IC50: 5.3 µM

## CNC(=O)c1nnc2c(O)n(C)nnc1-2
Raji
  IC50: > 500 µM
GM892A cell line [2]
  IC50: > 500 µM

## Cn1nnc2c(C(N)=O)cccc2c1=O
TLX-5
  IC50: > 500 µM

## NC(=O)c1ccc2c(=O)n(CCCl)nnc2c1
TLX-5
  IC50: 350 µM

## O=C(O)c1ncn2c(=O)n(CCCl)nnc12
TLX-5
  IC50: 15.8 µM

## Cn1nnc2c(C(=O)NCCCN(CCCN)CCCCN)ncn2c1=O
Raji
  IC50: > 500 µM
GM892A cell line [2]
  IC50: > 500 µM

## NC(=O)c1ccc2c(=O)n(-c3ccccc3)nnc2c1
TLX-5
  IC50: 140 µM

## CCn1nnc2cc(C(N)=O)ccc2c1=O
TLX-5
  IC50: 108 µM

## Cn1nnc2cc(C(N)=O)ccc2c1=O
TLX-5
  IC50: 380 µM

## NC(=O)c1cccc2c(=O)n(CCCl)nnc12
TLX-5
  IC50: 225 µM

## NC(=O)c1ccc(NC(=O)c2ncn3c(=O)n(CCCl)nnc23)cc1
TLX-5
  IC50: 37 µM

## NC(=O)c1ccccc1NC(=O)c1ncn2c(=O)n(CCCl)nnc12
TLX-5
  IC50: 13 µM

## NC(=O)Cn1nnc2c(C(N)=O)cccc2c1=O
TLX-5
  IC50: > 500 µM

## NC(=O)c1cccc2c(O)nnnc12
TLX-5
  IC50: 400 µM

## NC(=O)c1cccc(NC(=O)c2ncn3c(=O)n(CCCl)nnc23)c1
TLX-5
  IC50: 35 µM

## NC(=O)c1ccc(NC(=O)c2ncn3c(=O)n(CCCl)nnc23)c(C(N)=O)c1
TLX-5
  IC50: 375 µM

## CCn1nnc2c(C(N)=O)ncn2c1=O
Raji
  IC50: 435 µM
[1]
  Ratio: 2.4
GM892A cell line [2]
  IC50: 180 µM

## CCn1nnc2c(C(N)=O)cccc2c1=O
TLX-5
  IC50: 325 µM

## O=C(Nc1ccccc1)c1ncn2c(=O)n(CCCl)nnc12
TLX-5
  IC50: 1.25 µM

## CN(C)/N=N/c1[nH]cnc1C(N)=O [DACARBAZINE]
Raji
  IC50: 128 µM
[1]
  Ratio: 9
GM892A cell line [3]
  IC50: 14 µM

## NC(=O)c1ncn2c(=O)n(CCCl)nnc12 [MITOZOLOMIDE]
[4]
  Mean rate constant: 0.00915 min⁻¹
[5]
  half-life: 0.947 h
[6]
  half-life: 1.24 h
Raji
  IC50: 39 µM
[7]; buffer
  T1/2: 0.947 h
[7]; buffer with d(G)-d(C) (10:1)
  half-life: 1.27 h
TLX-5
  IC50: 2.5 µM
[1]
  Ratio: 8.1
[8]
  half-life: 1.22 h
[9]
  Mean rate constant: 0.0122 min⁻¹
[10]; buffer
  T1/2: 5.747 h
[10]; buffer with d(G)-d(C) (10:1)
  half-life: 7.5 h
[11]
  Mean rate constant: 0.0094 min⁻¹
GM892A cell line [12]
  IC50: 4.8 µM
[13]
  Mean rate constant: 0.00979 min⁻¹
[14]
  Mean rate constant: 0.00932 min⁻¹
[15]
  half-life: 1.18 h
[16]
  half-life: 1.26 h
[17]; buffer
  T1/2: 5.777 h
[17]; buffer with d(A)-d(T) (10:1)
  half-life: 7.45 h

## Cn1nnc2c(C(N)=O)ncn2c1=O [TEMOZOLOMIDE]
Raji
  IC50: 175 µM
TLX-5
  IC50: 5 µM
[1]
  Ratio: 23
GM892A cell line [18]
  IC50: 7.6 µM

From ChEMBL document CHEMBL1128310, “Antitumor imidazotetrazines. 32. Synthesis of novel imidazotetrazinones and related bicyclic heterocycles to probe the mode of action of the antitumor drug temozolomide” (J Med Chem, 1995)
